Rows were chosen to be rich in hits. Some 3.1% of all compounds tested hit in one or more screens of this group.
FN deposit inh – fibronectin deposition inhibition; AH1F fibroblasts, Alexa488-fibronectin deposition fluorescence, overnight; inhibition, % at 12.6 µM; actives 0.086% (n = 350,000); AID 743247;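 active = mean inhibition across replicates of 30% or more, regardless of how many single replicates reach that level; inconclusive = mean under 30% yet at least half of replicates reach 30%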;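 also: positive control wells lacked labelled fibronectin entirely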
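material = AH1F fibroblast monolayer depositing Alexa488-labelled fibronectin into matrix | amount = 10000 AH1F cells/well | buffer or medium = DMEM plus 2% serum, read in PBS | incubation = 1 h cell adhesion before compound, then overnight fibronectin incubation | detection = fluorescence at 485 nm excitation, 525 nm emission | evaluation = percent inhibition as loss of matrix-bound fibronectin fluorescence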
PAX8 inh HTS – inhibitors of PAX8 transcriptional activity in RMG-I cells | RMG-I TPO-luciferase reporter, SteadyGlo, 24 h | inhibition, % at 12.6 µM | actives 1.2% (n = 360,000);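 active = mean replicate inhibition at least 60% with every replicate also reaching 60%; inconclusive = only one of the two criteria is met; inactive = mean below 60% and not all replicates reaching 60%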;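 also: luciferase light reporting Pax8 driven TPO promoter activity; plate controls were median of neutral control wells for no effect and mitoxantrone controls for full effect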
Env fusion inh – HIV envelope-mediated fusion inhibition; HeLa-JRFL Env/CEM21 cell fusion, luciferase; inhibition, % at 12.3 µM; actives 1.1% (n = 360,000); AID 651610;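 active = mean replicate inhibition score of at least 50 and every replicate individually at or above 50; inconclusive = only one of the two criteria met; inactive = mean below 50 and not all replicates reaching 50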;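 also: 0% = plate neutral controls and 100% = maraviroc near 300 nM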
EWS-Fli inh – blocks EWS/Fli oncoprotein-driven transcription; A673 NR0B1-luciferase reporter, viability-normalised; inhibition, % at 12.6 µM; actives 0.67% (n = 350,000); AID 651661;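 active = mean inhibition of at least 50% after viability correction, with every replicate also passing that limit; inconclusive = mean reaches 50% but only one of two replicates passes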;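 also: firefly luciferase signal divided by Alamar Blue viability fluorescence both relative to DMSO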
FGF22 binding – FGF22 (human) thermal shift binding | recombinant FGF22 thermal shift, SYPRO orange fluorescence; percent of sucrose octasulfate shift, DMSO zero | activity (Tm shift, normalised), % at 9.99 µM | actives 1.5% (n = 340,000);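 active = mean Tm shift, scaled 0 neutral to 100 positive control, at about 1.3% or above, every replicate too, limit read from the data; inconclusive = no clear call, values can overlap the other calls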
Target sequence (Q9HCT0 whole entry, looked up): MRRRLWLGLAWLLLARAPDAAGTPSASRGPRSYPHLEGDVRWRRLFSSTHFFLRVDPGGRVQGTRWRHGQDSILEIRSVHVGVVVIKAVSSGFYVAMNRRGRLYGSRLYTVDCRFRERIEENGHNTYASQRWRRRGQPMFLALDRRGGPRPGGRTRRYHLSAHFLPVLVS
PGC1a acetyl inh – lowers PGC1a acetylation signal in U2OS cells | AlphaScreen anti-acetyl-lysine; with virally co-expressed GCN5 acetyltransferase | inhibition, % at 15.6 µM | actives 0.17% (n = 350,000);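 active = every replicate shows inhibition of at least 40%; inconclusive = mean inhibition at least 40% but some replicate below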;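 also: 0% = neutral control wells and 100% = positive control wells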
Numbers without * were called inactive; ? = inconclusive; / = no result given; ! = a repeat was not active; [ ] = remark or other dose.

SMILES	FN deposit inh	PAX8 inh HTS	Env fusion inh	EWS-Fli inh	FGF22 binding	PGC1a acetyl inh
CO[C@H]1CN(C)C(=O)c2ccc(NS(=O)(=O)c3cccc(C)c3)cc2OC[C@H](C)NC[C@H]1C	-14	/	/	5	/	-13
CC(=O)Nc1ccc2c(COC(=O)CC3Sc4ccccc4NC3=O)cc(=O)oc2c1 (centres undefined)	-3	-10	4	-32	43*	1
CCOc1ccc(S(=O)(=O)Nc2ccc(C(=O)NNC(=O)c3ccncc3)cc2)cc1	4	-23	-7	-3	0	6
C[C@@H]1CN([C@H](C)CO)C(=O)c2cc(NC(=O)Nc3ccc(F)cc3)ccc2O[C@@H]1CN(C)C(=O)Nc1cccc2ccccc12	3	70*	/	9	0	-4
C[C@@H]1CN([C@@H](C)CO)C(=O)c2cc(NC(=O)c3ccccc3)ccc2O[C@@H](C)CCCCO[C@@H]1CN(C)Cc1ccc(C(F)(F)F)cc1	12	77*!	-8	15	0	3
Cc1ccc(/C=N/NC(=O)c2csc3c2CCCC3)cc1	/	/	/	/	/	-2
C#CCN(C[C@@H]1[C@@H](OC(=O)NCc2ccccc2F)[C@@H](OC(=O)NCc2ccccc2F)Cn2c(=O)ccc(=O)n21)S(=O)(=O)c1ccc(C)cc1	2	105*	7	43	0	60*
C[C@@H]1CN([C@H](C)CO)C(=O)Cc2cc(NC(=O)Nc3ccc(C(F)(F)F)cc3)ccc2O[C@H]1CN(C)S(=O)(=O)c1ccc(F)cc1	/	9	17[16.7 µM]	-1	/	-6
O=C(N[C@H](c1cccc(Br)c1)[C@@H]1CCCC=C1c1ccccc1)C(F)(F)F	7	4	67*	3	0	/
CC(C)NC(=O)N1CC2(C1)[C@H](c1ccccc1)[C@H](CO)N2Cc1cncnc1	-6	1	/	-14	0	11
O=C(NCC(=O)N(CC1CCCO1)C(C(=O)NC1CCCCC1)c1ccccc1)c1cccs1 (centres undefined)	/	/	/	8	0	3
Cc1ccc(S(=O)(=O)N(C)C[C@H]2OCCCC[C@@H](C)Oc3ccc(NS(=O)(=O)c4ccc(F)cc4)cc3C(=O)N([C@@H](C)CO)C[C@H]2C)cc1	-9	83*	-34[16.7 µM]	2	/	-9
COc1cccc(NC(=S)/C(=C(\[O-])c2ccc([N+](=O)[O-])cc2)[n+]2ccccc2)c1	-3	-2	3	-10	43*	2
Cc1ccc(S(=O)(=O)N(C)C[C@H]2OCCCC[C@H](C)Oc3ccc(NC(=O)Nc4ccc(C(F)(F)F)cc4)cc3C(=O)N([C@H](C)CO)C[C@H]2C)cc1	3	-13	-6[16.7 µM]	2	0	6
O=C(CNC(=O)c1ccc(S(=O)(=O)N2CCCC2)cc1)N/N=C/c1ccccc1	4	6	-21	/	/	-7
O=C(C[C@@H]1CC[C@@H]2[C@H](COC[C@H](O)CN2C(=O)Nc2ccc(F)cc2)O1)NC1CCC1	-3	/	/	/	0	1
CC(C)CC#Cc1ccc2c(c1)O[C@@H](CN(C)Cc1ccccc1)[C@H](C)CN([C@@H](C)CO)S2(=O)=O	9	/	-1[16.7 µM]	8	/	29
C=CC[C@@H](CC(=O)N(CCO)Cc1ccccc1)C(=O)NC[C@H](OC(=O)[C@@H](CC=C)Cc1ccc(F)cc1)c1ccccc1	-8	84*	-2	-2	0	/
O=c1c2ccccc2cnn1-c1nc2ccccc2[nH]1	/	114*	63*	91*	0	/
O=C1OCC2=C1C(c1ccc(F)cc1)c1cc3c(cc1N2)OCO3 (centres undefined)	-23	72*	-92	67*	43*	/
CO[C@@H]1CN(C)C(=O)c2ccc(NC(=O)C3CCCCC3)cc2OC[C@H](C)NC[C@@H]1C	-11	7	/	-3	0	/
COc1ccccc1OCC(=O)c1[nH]c(C)c(C(C)=O)c1C	/	/	74*	/	/	3
Cc1noc(C)c1S(=O)(=O)Nc1ccc2c(c1)C(=O)N([C@H](C)CO)C[C@@H](C)[C@H](CN(C)Cc1ccc(C(F)(F)F)cc1)OCCCC[C@H](C)O2	3	72*	28[16.7 µM]	/	0	13
CCc1nc(N=C(N)N)nc2ccccc12	-9	18	7	11	43*	/
O=C(Oc1c(-c2ccccc2Cl)oc2ccccc2c1=O)c1ccc(Cl)cc1	5	68*	/	4	0	3
SMILES	FN deposit inh	PAX8 inh HTS	Env fusion inh	EWS-Fli inh	FGF22 binding	PGC1a acetyl inh
O=C(CN(Cc1ccccc1)S(=O)(=O)c1cccc(C(F)(F)F)c1)NC1CCCCC1	-5	2	63*	/	/	/
COc1ccc(CN(C)C[C@H]2Oc3c(NC(=O)Nc4ccc(F)cc4)cccc3C(=O)N([C@H](C)CO)C[C@H]2C)cc1	/	2	/	6	0	2
O=C(c1ccccc1F)N1CC[C@H]2[C@H](CO)Nc3ccc(-c4cccc(F)c4)cc3[C@H]21	-8	-10	/	1	/	-14
N#C/C(=C\c1ccccc1[N+](=O)[O-])C(=O)NCc1ccccc1	-3	3	-4	-5	0	/
C[C@@H]1CN([C@H](C)CO)C(=O)c2cc(NC(=O)Nc3ccc(F)cc3)ccc2O[C@@H](C)CCCCO[C@H]1CN(C)S(=O)(=O)c1ccccc1	/	88*	48[16.7 µM]	16	-1	-2
Cc1ccc(C(O)c2ncc(-c3ccccc3C)[nH]2)cc1F (centres undefined)	1	0	-3	-15	0	-2
C[C@H](CO)N1C[C@H](C)[C@@H](CN(C)Cc2ccc(Oc3ccccc3)cc2)Oc2c(NC(=O)CCCCCC(=O)Nc3ccccc3N)cccc2C1=O	/	63*	/	27	0	-20
COCC(=O)N(C)C[C@H]1Oc2ncc(C#Cc3ccccc3)cc2C(=O)N([C@H](C)CO)C[C@@H]1C	-5	/	-6[16.7 µM]	-11	0	-11
COCCn1nnnc1C(c1ccccc1OC)N1CCN(C(=O)c2ccco2)CC1 (centres undefined)	-13	0	-4	/	2.1*	-3
COCCNC(=O)C[C@H]1C[C@H]2c3cc(NC(=O)Nc4ccc(C(F)(F)F)cc4)ccc3O[C@H]2[C@@H](CO)O1	/	5	0[16.7 µM]	-1	0	2
O=C(NCc1ccc(F)cc1)c1noc2c1CCCC2	/	/	/	-26	0	/
C[C@@H]1CN([C@H](C)CO)C(=O)c2cccc(NC(=O)C3CCCCC3)c2O[C@H]1CN(C)S(=O)(=O)c1cccs1	/	-13	-16[16.7 µM]	-1	0	6
C[C@H]1CCCCO[C@H](CN(C)Cc2ccc(C(=O)O)cc2)[C@@H](C)CN([C@@H](C)CO)C(=O)c2cc(NC(=O)c3ccccc3)ccc2O1	-5	15	-21[16.7 µM]	-5	0	5
CCCC1(C)SC(NC(C)=O)=NN1C(C)=O (centres undefined)	1	-11	18	/	/	-47
Cc1ccc(S(=O)(=O)Nc2ccc3c(c2)CC(=O)N([C@@H](C)CO)C[C@H](C)[C@@H](CN(C)Cc2ccc(-c4ccccc4)cc2)O3)cc1	0	/	75*[16.7 µM]	14	0	-5
COc1cc(C(=O)NC2CCCCC2)ccc1OCc1ccc(Cl)cc1Cl	5	7	7	12	43*	/
